# In ChEMBL document CHEMBL1143739, “SAR study of bicyclo[4.1.0]heptanes as melanin-concentrating hormone receptor R1 antagonists: taming hERG” (Bioorg Med Chem, 2007):
# Tests used:
# [1] = molecular target: Melanin-concentrating hormone receptor 1 (Homo sapiens, UniProt Q99705); experiment: Displacement of [125I]MCH from MCHR1 expressed in CHO cells; type: cell-based
# Summary of the method: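 Human MCH R1, CHO cell membranes (0.1 mg/mL) on SPA beads (1 mg/mL). Buffer: 25 mM HEPES, 10 mM MgCl2, 5 mM MnCl2, 0.1% BSA, pH 7.4. Incubation 2–4 h at room temperature, scintillation count. Ki by non-linear regression; mean ± range of two determinations, each in quadruplicate.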
# hERG (KCNH2) [2] = molecular target: T1, hERG (KCNH2) (Homo sapiens, UniProt Q12809); experiment: Inhibition of hERG expressed in CHO cells at 5 ug/mL by rubidium efflux assay; type: toxicity, cell-based; conditions: CHO cells that express hERG
# T1 sequence (Q12809 whole entry): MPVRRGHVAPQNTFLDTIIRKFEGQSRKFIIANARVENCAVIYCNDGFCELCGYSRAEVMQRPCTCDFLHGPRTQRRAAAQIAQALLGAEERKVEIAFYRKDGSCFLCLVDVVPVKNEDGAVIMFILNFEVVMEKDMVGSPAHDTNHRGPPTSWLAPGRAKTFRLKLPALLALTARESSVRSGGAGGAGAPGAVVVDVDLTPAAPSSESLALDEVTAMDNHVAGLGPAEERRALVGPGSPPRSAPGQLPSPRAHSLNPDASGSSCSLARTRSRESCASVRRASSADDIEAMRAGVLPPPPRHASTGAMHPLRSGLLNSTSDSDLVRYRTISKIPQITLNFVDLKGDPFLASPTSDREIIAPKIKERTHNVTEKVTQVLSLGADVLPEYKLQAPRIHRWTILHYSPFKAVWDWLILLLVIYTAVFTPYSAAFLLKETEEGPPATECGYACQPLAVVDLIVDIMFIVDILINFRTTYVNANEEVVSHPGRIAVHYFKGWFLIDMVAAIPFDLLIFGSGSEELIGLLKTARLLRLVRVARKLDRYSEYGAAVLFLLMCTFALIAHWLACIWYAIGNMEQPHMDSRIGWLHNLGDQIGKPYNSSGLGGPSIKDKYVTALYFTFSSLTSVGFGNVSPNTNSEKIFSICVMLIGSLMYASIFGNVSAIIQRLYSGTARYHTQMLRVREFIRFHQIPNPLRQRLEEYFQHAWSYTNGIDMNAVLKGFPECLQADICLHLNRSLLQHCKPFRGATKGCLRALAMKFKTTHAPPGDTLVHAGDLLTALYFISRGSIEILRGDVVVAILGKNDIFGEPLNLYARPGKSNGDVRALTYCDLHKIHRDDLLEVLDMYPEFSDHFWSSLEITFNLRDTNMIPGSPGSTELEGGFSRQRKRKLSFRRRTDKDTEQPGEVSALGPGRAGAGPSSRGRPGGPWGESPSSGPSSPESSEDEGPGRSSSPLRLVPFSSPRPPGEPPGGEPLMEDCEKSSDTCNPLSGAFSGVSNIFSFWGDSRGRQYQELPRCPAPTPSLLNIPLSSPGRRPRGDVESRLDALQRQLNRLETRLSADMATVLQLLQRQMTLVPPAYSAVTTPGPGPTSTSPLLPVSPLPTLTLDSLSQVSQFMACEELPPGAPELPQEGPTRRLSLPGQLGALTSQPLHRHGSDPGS
# Summary of the method: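 hERG-CHO cells plated 24 h, then loaded 3 h in HEPES-buffered saline with 5.4 mM RbCl. Compound added and equilibrated 30 min at 37 °C. Cells washed three times in Rb-free saline (5.4 mM KCl), then depolarized 5 min with 45.4 mM KCl.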
# hERG (KCNH2) [3] = molecular target: T1, hERG (KCNH2); experiment: Inhibition of hERG expressed in CHO cells at […] by rubidium efflux assay; type: toxicity, cell-based; conditions: CHO cells that express hERG
# Sequence of Melanin-concentrating hormone receptor 1 (Q99705 whole entry): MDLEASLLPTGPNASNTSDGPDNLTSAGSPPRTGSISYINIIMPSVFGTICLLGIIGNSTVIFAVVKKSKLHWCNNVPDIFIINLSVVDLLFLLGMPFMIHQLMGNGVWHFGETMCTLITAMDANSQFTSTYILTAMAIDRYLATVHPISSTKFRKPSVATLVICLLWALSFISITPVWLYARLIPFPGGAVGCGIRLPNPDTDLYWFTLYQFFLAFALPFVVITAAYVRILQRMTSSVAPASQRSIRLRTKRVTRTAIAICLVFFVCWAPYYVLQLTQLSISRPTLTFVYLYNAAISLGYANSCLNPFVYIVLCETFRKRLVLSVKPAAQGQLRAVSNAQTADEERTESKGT
Compound,Ki [1] [nM],inhibition at 5 ug/mL (hERG (KCNH2) [2]) [%],inhibition at […] (hERG (KCNH2) [3]) [%]
CC(C)N(CCN(C(=O)Nc1cc(Cl)nc(Cl)c1)[C@@H]1CC[C@]2(c3cccc(C#N)c3)CC2C1)C(C)C (stereo in doubt; 13),2.4,59,–
CN(C)Cc1ncc(C2=CCC(N(CCN3CCCC3)C(=O)Nc3ccc(F)c(Cl)c3)CC2)s1 (stereo not given),648,–,–
N#Cc1cccc([C@]23CC[C@@H](N(CC4CCN(C5CCOCC5)CC4)C(=O)Nc4ccc(F)c(Cl)c4)CC2C3)c1 (stereo not given in full),–,91,75
CC(C)N(CCN(C(=O)Nc1cccc(F)c1)[C@@H]1CC[C@]2(c3cccc(C#N)c3)CC2C1)C(C)C (stereo not given in full),2.1,–,–
O=C(Nc1ccc(F)c(Cl)c1)N(CCN1CCCC1)C1CC=C(c2cncnc2)CC1 (stereo not given),147,85,–
CC(C)N(CCN(C(=O)Nc1ccc(F)c(F)c1)[C@@H]1CC[C@]2(c3ccccc3)CC2C1)C(C)C (stereo not given in full),92,–,–
N#Cc1ncc(C2=CCC(N(CCN3CCCC3)C(=O)Nc3ccc(F)c(Cl)c3)CC2)s1 (stereo not given),57,–,–
N#Cc1cccc([C@]23CC[C@@H](N(CCN4CC[C@@H](O)C4)C(=O)Nc4ccc(F)c(F)c4)CC2C3)c1 (stereo not given in full),20,–,–
N#Cc1cccc([C@]23CC[C@@H](N(CCN4CCC(O)CC4)C(=O)Nc4ccc(F)c(Cl)c4)CC2C3)c1 (stereo not given in full),22,–,–
N#Cc1cccc([C@]23CC[C@@H](N(CCN4CCOCC4)C(=O)Nc4ccc(F)c(Cl)c4)CC2C3)c1 (stereo not given in full),53,–,–
CC(C)N(CCN(C(=O)Nc1cccc(Br)c1)[C@@H]1CC[C@]2(c3cccc(C#N)c3)CC2C1)C(C)C (stereo not given in full),5.7,–,–
CC1CCCN1CCN(C(=O)Nc1ccc(F)c(Cl)c1)[C@@H]1CC[C@]2(c3cccc(C#N)c3)CC2C1 (stereo not given in full),16,–,–
CS(=O)(=O)N1CCC(CCN(C(=O)Nc2ccc(F)c(C(F)(F)F)c2)[C@@H]2CC[C@]3(c4cccc(C#N)c4)CC3C2)CC1 (stereo not given in full),80,20,18
CS(=O)(=O)N1CCC(CN(C(=O)Nc2ccc(F)c(C(F)(F)F)c2)[C@@H]2CC[C@]3(c4cccc(C#N)c4)CC3C2)CC1 (stereo not given in full),26,-1,-1
O=C(Nc1ccc(F)c(Cl)c1)N(CCN1CCCC1)C1CC=C(c2ccco2)CC1 (stereo not given),117,–,–
COC(=O)c1cccc([C@]23CC[C@@H](N(CCN(C(C)C)C(C)C)C(=O)Nc4ccc(F)c(F)c4)CC2C3)c1 (stereo not given in full),–,85,57
CC(C)N(CCN(C(=O)Nc1ccc(F)c(F)c1)[C@@H]1CC[C@]2(c3cccc(C#N)c3)CC2C1)C(C)C (stereo not given in full),2.8,–,–
O=Cc1ccc(C2=CCC(N(CCN3CCCC3)C(=O)Nc3ccc(F)c(Cl)c3)CC2)o1 (stereo not given),51,47,–
CC(C)N(CCN(C(=O)Nc1ccc(F)cc1)[C@@H]1CC[C@]2(c3cccc(C#N)c3)CC2C1)C(C)C (stereo not given in full),10.4,–,–
N#Cc1cccc([C@]23CC[C@@H](N(CCN4CC[C@@H](O)C4)C(=O)Nc4cccc(Br)c4)CC2C3)c1 (stereo not given in full),34,–,–
CCO/N=C/c1cccc([C@]23CC[C@@H](N(CCN(C(C)C)C(C)C)C(=O)Nc4ccc(F)c(Cl)c4)CC2C3)c1 (stereo not given in full),29,–,–
N#Cc1cccc(NC(=O)N(CCN2CC[C@@H](O)C2)[C@@H]2CC[C@]3(c4cccc(C#N)c4)CC3C2)c1 (stereo not given in full),92,–,–
CC(C)N(CCN(C(=O)Nc1cc(Cl)nc(Cl)c1)[C@@H]1CC[C@]2(c3cccc(C#N)c3)CC2C1)C(C)C (stereo in doubt; 6j),2,–,–
N#Cc1cccc([C@]23CC[C@@H](N(CCN4CC[C@@H](O)C4)C(=O)NC4CCCCC4)CC2C3)c1 (stereo not given in full),2210,–,–
N#Cc1cccc([C@]23CC[C@@H](N(CCN4CCCC(CO)C4)C(=O)Nc4ccc(F)c(Cl)c4)CC2C3)c1 (stereo not given in full),15,–,–

# More lines, main results first:
Ki [1] [nM],Compound,inhibition at 5 ug/mL (hERG (KCNH2) [2]) [%],inhibition at […] (hERG (KCNH2) [3]) [%]
9.7,CS(=O)(=O)N1CCC(CN(C(=O)Nc2cccc(F)c2)[C@@H]2CC[C@]3(c4cccc(C#N)c4)CC3C2)CC1 (stereo not given in full),47,25
4.5,CC(C)N(CCN(C(=O)Nc1cc(F)cc(F)c1)[C@@H]1CC[C@]2(c3cccc(C#N)c3)CC2C1)C(C)C (stereo not given in full),–,–
21,CC(C)N(CCN(C(=O)Nc1ccc(F)c(Cl)c1)[C@@H]1CC[C@]2(c3cccc(CN4CC[C@H](O)C4)c3)CC2C1)C(C)C (stereo not given in full),-1,-4
132,N#Cc1cccc([C@]23CC[C@@H](N(CCN4CC[C@@H](O)C4)C(=O)Nc4ccccc4)CC2C3)c1 (stereo not given in full),–,–
211,CS(=O)(=O)N1CCCC(CN(C(=O)Nc2ccc(F)c(Cl)c2)[C@@H]2CC[C@]3(c4cccc(C#N)c4)CC3C2)C1 (stereo not given in full),9,3
15,N#Cc1cccc([C@]23CC[C@@H](N(CCN4CCCCCC4)C(=O)Nc4ccc(F)c(Cl)c4)CC2C3)c1 (stereo not given in full),–,–
6,CC(C)N(CCN(C(=O)Nc1cccc(Cl)c1)[C@@H]1CC[C@]2(c3cccc(C#N)c3)CC2C1)C(C)C (stereo not given in full),–,–
316,O=C(Nc1ccc(F)c(Cl)c1)N(CCN1CCCC1)C1CC=C(c2cc3ccccc3o2)CC1 (stereo not given),–,–
54,N#Cc1cccc([C@]23CC[C@@H](N(CCN4CC[C@@H](O)C4)C(=O)Nc4ccc(F)cc4)CC2C3)c1 (stereo not given in full),–,–
60,N#Cc1cccc([C@]23CC[C@@H](N(CCN4CC[C@@H](O)C4)C(=O)Nc4cccc([N+](=O)[O-])c4)CC2C3)c1 (stereo not given in full),–,–
5.4,CS(=O)(=O)N1CCC(CN(C(=O)Nc2ccc(F)c(F)c2)[C@@H]2CC[C@]3(c4cccc(C#N)c4)CC3C2)CC1 (stereo not given in full),34,15
27,N#Cc1cccc([C@]23CC[C@@H](N(CCN4CC[C@@H](O)C4)C(=O)Nc4cccc(Cl)c4)CC2C3)c1 (stereo not given in full),–,–
15,N#Cc1cccc([C@]23CC[C@@H](N(CCN4CC[C@@H](O)C4)C(=O)Nc4cc(F)cc(F)c4)CC2C3)c1 (stereo not given in full),–,–
20,N#Cc1cccc([C@]23CC[C@@H](N(CCN4CC[C@@H](O)C4)C(=O)Nc4cccc(F)c4)CC2C3)c1 (stereo not given in full),–,–
134,N#Cc1cccc([C@]23CC[C@@H](N(CCN4CC[C@@H](O)C4)C(=O)Nc4ccc5c(c4)OCO5)CC2C3)c1 (stereo not given in full),–,–
2.7,CC(C)N(CCN(C(=O)Nc1cccc([N+](=O)[O-])c1)[C@@H]1CC[C@]2(c3cccc(C#N)c3)CC2C1)C(C)C (stereo not given in full),–,–
1880,N#Cc1cccc([C@]23CC[C@@H](N(CCN4CC[C@@H](O)C4)C(=O)Nc4ccccc4F)CC2C3)c1 (stereo not given in full),–,–
7.8,CC(C)N(CCN(C(=O)Nc1ccc(F)c(F)c1)[C@@H]1CC[C@]2(c3cccc(Br)c3)CC2C1)C(C)C (stereo not given in full),–,–
23,CC(=O)NC1CCN(CCN(C(=O)Nc2ccc(F)c(Cl)c2)[C@@H]2CC[C@]3(c4cccc(C#N)c4)CC3C2)C1 (stereo not given in full),–,–
11,CCN(CCO)CCN(C(=O)Nc1ccc(F)c(Cl)c1)[C@@H]1CC[C@]2(c3cccc(C#N)c3)CC2C1 (stereo not given in full),–,–
48,Cc1ccc(NC(=O)N(CCN2CC[C@@H](O)C2)[C@@H]2CC[C@]3(c4cccc(C#N)c4)CC3C2)cc1F (stereo not given in full),–,–
7.6,CC(C)N(CCN(C(=O)Nc1cccc(C#N)c1)[C@@H]1CC[C@]2(c3cccc(C#N)c3)CC2C1)C(C)C (stereo not given in full),–,–
85,Cc1ccc(C2=CCC(N(CCN3CCCC3)C(=O)Nc3ccc(F)c(Cl)c3)CC2)s1 (stereo not given),12,–
1970,O=C(Nc1ccc(F)c(Cl)c1)N(CCN1CCCC1)C1CC=C(c2ccc[nH]2)CC1 (stereo not given),–,–
373,COc1cccc(NC(=O)N(CCN2CC[C@@H](O)C2)[C@@H]2CC[C@]3(c4cccc(C#N)c4)CC3C2)c1 (stereo not given in full),–,–
539,Cc1cc(C)cc(NC(=O)N(CCN2CC[C@@H](O)C2)[C@@H]2CC[C@]3(c4cccc(C#N)c4)CC3C2)c1 (stereo not given in full),–,–
15,CC1CCCCN1CCN(C(=O)Nc1ccc(F)c(Cl)c1)[C@@H]1CC[C@]2(c3cccc(C#N)c3)CC2C1 (stereo not given in full),–,–
